Assay results as given in publication PMC7722202 (Angewandte Chemie (International ed. in English), 2020).

Legend:
HeLa cells [1] = test: Mitochondrial membrane potential with JC-1 probe, live-cell confocal microscopy; assay type: cell-based, human; settings: 2 μM JC-1 probe, excitation 488 nm, NP5 after 30 min incubation
Method in brief: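 Live HeLa cells were exposed to the test peptide materials for set times, then stained with 2 μM JC-1 followed by Hoechst 33342 before imaging. Confocal microscopy, both channels excited at 488 nm: monomer green at 510–550 nm, J-aggregate red at 585–649 nm; nuclei at ex 405/em 420–480 nm. Green and red fluorescence were compared. CCCP was run alongside.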

HeLa cells [2] = assay type: cell-based, human
[3] = Hydrodynamic diameter by dynamic light scattering; assay type: physicochemical; settings: DLS; nanoparticles via photo-PISA at solids content of 15 wt.%

Substance | red fluorescence of JC-1 J-aggregates (mitochondrial membrane potential) (HeLa cells [1]) | cytotoxicity in HeLa cells (HeLa cells [2]) | Dh (hydrodynamic diameter) [3]
poly[(KLAAm10-co-DMA10)-b-(DAAm280-co-DMA120)] [NP5] | almost no red emission |  | 
poly[(KLAAm10-co-DMA30)-b-(DAAm280-co-DMA120)] [NP3] |  | dose-dependent cytotoxicity | 105 nm
